Measurements reported in ChEMBL document CHEMBL3351794, “Synthesis and biological evaluation of pentacyclic strychnos alkaloids as selective modulators of the ABCC10 (MRP7) efflux pump” (J Med Chem, 2014).
Activity calls are given as the source filed them. The rule behind the calls is not given here.

Tests used:
[1] = target: T1, ATP-binding cassette sub-family C member 10 (Homo sapiens) (UniProt Q5T3U5); test: Inhibition of ABCC10 (unknown origin) assessed as reduction in BeFx-sensitive ATPase activity incubated over 20 mins by inorganic phosphate release assay
T1 sequence (whole entry): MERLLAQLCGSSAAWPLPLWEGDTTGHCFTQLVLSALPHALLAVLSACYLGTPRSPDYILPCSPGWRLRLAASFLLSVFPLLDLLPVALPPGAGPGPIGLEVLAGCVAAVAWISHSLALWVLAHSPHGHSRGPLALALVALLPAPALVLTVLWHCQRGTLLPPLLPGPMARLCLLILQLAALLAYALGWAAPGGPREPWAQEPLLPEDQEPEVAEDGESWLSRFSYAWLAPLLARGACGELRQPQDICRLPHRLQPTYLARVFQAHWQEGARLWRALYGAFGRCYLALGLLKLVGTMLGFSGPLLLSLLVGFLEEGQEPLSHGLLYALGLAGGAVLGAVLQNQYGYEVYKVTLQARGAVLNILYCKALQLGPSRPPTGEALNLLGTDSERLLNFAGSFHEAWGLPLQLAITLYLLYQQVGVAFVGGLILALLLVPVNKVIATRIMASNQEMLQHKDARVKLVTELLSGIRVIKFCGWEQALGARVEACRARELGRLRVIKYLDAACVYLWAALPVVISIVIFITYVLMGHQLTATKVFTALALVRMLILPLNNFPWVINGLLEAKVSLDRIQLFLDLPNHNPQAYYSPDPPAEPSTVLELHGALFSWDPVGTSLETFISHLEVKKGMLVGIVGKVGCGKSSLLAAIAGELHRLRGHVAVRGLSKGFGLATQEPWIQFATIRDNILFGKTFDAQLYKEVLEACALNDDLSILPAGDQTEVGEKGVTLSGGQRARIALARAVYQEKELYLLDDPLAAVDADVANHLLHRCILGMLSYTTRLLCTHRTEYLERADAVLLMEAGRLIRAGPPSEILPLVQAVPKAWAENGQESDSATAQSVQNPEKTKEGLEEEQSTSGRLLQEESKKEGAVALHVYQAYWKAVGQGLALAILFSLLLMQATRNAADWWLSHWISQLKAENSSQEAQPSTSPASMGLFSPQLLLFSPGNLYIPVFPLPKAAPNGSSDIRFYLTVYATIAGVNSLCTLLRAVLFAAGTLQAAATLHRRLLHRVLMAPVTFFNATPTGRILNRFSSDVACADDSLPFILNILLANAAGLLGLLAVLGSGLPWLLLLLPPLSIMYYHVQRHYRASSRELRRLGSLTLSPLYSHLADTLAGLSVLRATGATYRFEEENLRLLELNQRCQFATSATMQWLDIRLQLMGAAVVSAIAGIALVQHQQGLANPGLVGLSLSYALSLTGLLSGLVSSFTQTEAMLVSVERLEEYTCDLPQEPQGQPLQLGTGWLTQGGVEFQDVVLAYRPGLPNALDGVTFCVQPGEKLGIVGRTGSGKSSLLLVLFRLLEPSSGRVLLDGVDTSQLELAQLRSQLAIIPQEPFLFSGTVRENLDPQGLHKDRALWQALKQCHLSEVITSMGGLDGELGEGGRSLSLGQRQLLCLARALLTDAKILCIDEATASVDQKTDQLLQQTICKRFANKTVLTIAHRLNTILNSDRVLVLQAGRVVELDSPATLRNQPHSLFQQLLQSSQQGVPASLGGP
Summary of the method: (§1)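 Membranes holding ABCC10 (5−10 μg protein) were preincubated for 5 min at 37 °C with test agent in 2× assay buffer (Tris-HCl pH 7.5, KCl, sodium azide, EGTA, ouabain, DTT) plus MgCl2. The reaction was started with 5 mM ATP and run 20 min at 37 °C, then stopped with 5% SDS. Released Pi was read colorimetrically (Lanzetta), and ABCC10 activity was taken as the BeFx-sensitive fraction.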

[2] = target: P-gp (ABCB1) ATPase activity (Homo sapiens, UniProt P08183); test: Inhibition of P-gp (unknown origin) assessed as reduction in ATPase activity at 2.08 to 6.25 uM incubated over 20 mins by inorganic phosphate release assay
Sequence of P-gp (ABCB1) ATPase activity (P08183 whole entry): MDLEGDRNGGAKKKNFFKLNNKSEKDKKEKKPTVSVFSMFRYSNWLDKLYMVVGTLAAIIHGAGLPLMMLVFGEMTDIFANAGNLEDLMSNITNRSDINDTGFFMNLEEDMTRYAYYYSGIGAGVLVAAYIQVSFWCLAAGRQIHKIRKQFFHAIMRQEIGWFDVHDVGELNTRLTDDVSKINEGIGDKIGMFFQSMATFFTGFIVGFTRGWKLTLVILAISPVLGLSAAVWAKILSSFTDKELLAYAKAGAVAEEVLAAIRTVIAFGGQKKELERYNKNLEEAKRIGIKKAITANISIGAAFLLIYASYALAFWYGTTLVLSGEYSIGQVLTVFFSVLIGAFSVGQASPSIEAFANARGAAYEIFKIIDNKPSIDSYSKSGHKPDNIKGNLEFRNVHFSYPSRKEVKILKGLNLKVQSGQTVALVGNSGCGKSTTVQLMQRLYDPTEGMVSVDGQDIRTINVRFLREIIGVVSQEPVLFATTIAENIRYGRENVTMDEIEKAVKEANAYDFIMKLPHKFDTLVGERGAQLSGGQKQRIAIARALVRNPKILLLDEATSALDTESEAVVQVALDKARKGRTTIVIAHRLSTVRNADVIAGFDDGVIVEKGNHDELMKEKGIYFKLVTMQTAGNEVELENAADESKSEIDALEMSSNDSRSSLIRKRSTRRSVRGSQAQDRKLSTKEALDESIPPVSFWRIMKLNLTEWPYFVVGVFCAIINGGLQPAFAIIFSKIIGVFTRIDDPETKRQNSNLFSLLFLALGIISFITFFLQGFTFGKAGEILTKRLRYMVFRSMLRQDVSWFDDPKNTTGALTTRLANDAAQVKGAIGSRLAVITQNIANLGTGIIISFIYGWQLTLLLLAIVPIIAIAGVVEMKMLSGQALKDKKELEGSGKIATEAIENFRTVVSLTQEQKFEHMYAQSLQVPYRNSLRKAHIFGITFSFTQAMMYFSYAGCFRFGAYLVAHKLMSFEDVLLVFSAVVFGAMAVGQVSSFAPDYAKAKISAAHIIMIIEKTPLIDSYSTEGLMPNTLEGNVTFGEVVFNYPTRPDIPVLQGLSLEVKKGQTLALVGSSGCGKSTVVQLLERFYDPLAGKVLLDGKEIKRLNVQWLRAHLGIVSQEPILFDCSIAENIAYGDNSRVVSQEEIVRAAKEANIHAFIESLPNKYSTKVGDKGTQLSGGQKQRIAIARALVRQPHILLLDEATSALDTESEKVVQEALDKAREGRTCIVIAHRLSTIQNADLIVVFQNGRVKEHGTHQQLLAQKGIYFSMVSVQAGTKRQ
Summary of the method: (§2)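 P-gp ATPase assay run in the same way as the ABCC10 assay. Membrane protein (5−10 μg) was preincubated 5 min at 37 °C with test agent, buffer (Tris-HCl pH 7.5, KCl, azide, EGTA, ouabain, DTT) and MgCl2. The reaction was started with 5 mM ATP, run 20 min at 37 °C and quenched with SDS. Pi was measured colorimetrically.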

[3] = target: T1, ATP-binding cassette sub-family C member 10 (Homo sapiens); test: Inhibition of ABCC10 (unknown origin) assessed as reduction in BeFx-sensitive ATPase activity at 2.08 to 50 uM incubated over 20 mins by inorganic phosphate release assay; summary of the method: as §1
[4] = target: ATP-dependent translocase ABCB1 (Homo sapiens, UniProt P08183); test: Inhibition of P-gp (unknown origin) assessed as reduction in ATPase activity at 2.08 to 50 uM incubated over 20 mins by inorganic phosphate release assay; summary of the method: as §2
Sequence of ATP-dependent translocase ABCB1 (P08183 whole entry): as above

[5] = target: T1, ATP-binding cassette sub-family C member 10 (Homo sapiens); test: Inhibition of ABCC10 (unknown origin) expressed in HEK293 cells assessed as reversal of paclitaxel resistance at 12.5 uM after 72 hrs by MTS/PMS assay; type: cell-based
Summary of the method: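 Cells used were HEK293-pcDNA3 vector control and the ABCC10 (MRP7) transfectants C17 and C18, seeded in triplicate at 5000 cells/well in DMEM with 10% FBS. Next day, paclitaxel was added at various concentrations, with or without modulator at 12.5 μM. Survival was read after 72 h of drug exposure by MTS/PMS colorimetric assay.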

[6] = target: T1, ATP-binding cassette sub-family C member 10 (Homo sapiens); test: Inhibition of ABCC10 (unknown origin) assessed as reduction in BeFx-sensitive ATPase activity at 50 uM incubated over 20 mins by inorganic phosphate release assay; summary of the method: as §1
[7] = target: T1, ATP-binding cassette sub-family C member 10 (Homo sapiens); test: Inhibition of ABCC10 (unknown origin) assessed as reduction in BeFx-sensitive ATPase activity at 12.5 uM incubated over 20 mins by inorganic phosphate release assay; summary of the method: as §1

| inhibition [3] | SMILES | inhibition (INH) [4] | inhibition [5] | further results |
| --- | --- | --- | --- | --- |
| inactive | COC(=O)C1=C2Nc3ccccc3[C@@]23CCN2C[C@H]([C@@H](C)O)[C@@H]1C[C@H]23 | – | – | inhibition at 20 min [2]: 35% |
| inactive | CCOC(=O)O[C@H](C)[C@H]1CN2CC[C@]34C(=C(C(=O)OC)[C@H]1C[C@H]23)Nc1ccccc14 [ALSTOLUCINE A] | Not Active | – | – |

More lines, now with the values behind:

| SMILES | inhibition [3] | inhibition (INH) [4] | inhibition [5] | further results |
| --- | --- | --- | --- | --- |
| COc1ccc2cc1Oc1ccc(cc1)C[C@H]1c3c(cc4c(c3Oc3cc5c(cc3OC)CCN(C)[C@@H]5C2)OCO4)CCN1C | – | – | – | inhibition [1]: 20% |
| COC(=O)C1=C2Nc3ccccc3[C@@]23CCN2C[C@H](C(C)=O)[C@@H]1C[C@H]23 [ALSTOLUCINE F] | – | Not Active | 50% | inhibition [6]: 40% |
| COC(=O)C1=C2Nc3ccccc3[C@@]23CCN2C[C@@H](C(C)=O)[C@@H]1C[C@H]23 [ALSTOLUCINE B] | – | Not Active | 50% | inhibition [7]: 40% |
